Calls of active or inactive are those of the source. No cut-off for these calls is given here.
Experiments:
[1] = target: T1, DNA topoisomerase 2-alpha (Homo sapiens, UniProt P11388); experiment: Inhibition of human topoisomerase 2-mediated relation of supercoiled DNA at 500 uM after 60 mins
[2] = target: T2, DNA topoisomerase 1 (Homo sapiens) (UniProt P11387); experiment: Inhibition of human topoisomerase 1-mediated relation of supercoiled DNA at 500 uM after 45 mins
T2 sequence (whole entry): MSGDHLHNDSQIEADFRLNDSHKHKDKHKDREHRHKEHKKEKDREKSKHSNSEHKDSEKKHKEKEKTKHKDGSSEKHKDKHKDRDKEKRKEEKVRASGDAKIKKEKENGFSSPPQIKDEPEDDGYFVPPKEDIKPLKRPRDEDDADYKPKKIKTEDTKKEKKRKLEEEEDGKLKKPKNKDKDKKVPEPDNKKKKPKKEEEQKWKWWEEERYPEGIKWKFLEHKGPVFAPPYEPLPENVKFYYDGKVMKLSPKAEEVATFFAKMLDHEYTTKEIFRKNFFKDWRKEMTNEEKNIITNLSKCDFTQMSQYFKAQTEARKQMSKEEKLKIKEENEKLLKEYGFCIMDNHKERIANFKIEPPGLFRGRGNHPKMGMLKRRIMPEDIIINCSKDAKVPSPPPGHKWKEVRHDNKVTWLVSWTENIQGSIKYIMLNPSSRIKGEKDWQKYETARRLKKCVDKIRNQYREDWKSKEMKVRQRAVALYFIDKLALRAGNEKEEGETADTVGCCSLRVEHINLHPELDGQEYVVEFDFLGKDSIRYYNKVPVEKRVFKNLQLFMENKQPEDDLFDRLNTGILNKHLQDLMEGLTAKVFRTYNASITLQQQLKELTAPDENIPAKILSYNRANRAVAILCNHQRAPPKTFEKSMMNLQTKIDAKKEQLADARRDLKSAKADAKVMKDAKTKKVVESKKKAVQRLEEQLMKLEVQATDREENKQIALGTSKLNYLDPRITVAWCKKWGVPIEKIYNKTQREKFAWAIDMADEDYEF
Procedure, shortened: (§1)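 Screened at 500 μM, then 100–500 μM. Read-out is 0.8% agarose gel with ethidium stain and densitometry of the supercoiled fraction. IC50 is the 50% inhibition of relaxation; triplicate, mean ± SEM.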

[3] = Inhibition of wheat germ topoisomerase 1-mediated relaxation of supercoiled DNA after 45 mins; parameters: species or system Triticum aestivum
Procedure, shortened: (§2)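 Tested at 500 μM, then 75–1000 μM. Percent inhibition derived from the supercoiled fraction on 0.8% agarose gels stained with ethidium; IC50 at 50% inhibition of relaxation; triplicate, mean ± SEM.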

Triticum aestivum [4] = experiment: Inhibition of wheat germ topoisomerase 1-mediated relaxation of supercoiled DNA at 500 uM after 45 mins; procedure, shortened: as §2
[5] = target: T1, DNA topoisomerase 2-alpha; experiment: Inhibition of human topoisomerase 2-mediated relation of supercoiled DNA after 60 mins
DNA topoisomerase 1 = target: T3, DNA topoisomerase 1 (Homo sapiens, UniProt P11387); experiment: Inhibition of human topoisomerase 1-mediated relation of supercoiled DNA after 45 mins; procedure, shortened: as §1
T3 sequence (P11387 whole entry): T2 sequence (whole entry)

[6] = target: T1, DNA topoisomerase 2-alpha; experiment: Inhibition of human topoisomerase 2-mediated relation of supercoiled DNA at 100 to 1000 uM after 60 mins
[7] = target: T1, DNA topoisomerase 2-alpha; experiment: Inhibition of human topoisomerase 2-mediated relation of supercoiled DNA at 800 uM after 60 mins
[8] = target: T1, DNA topoisomerase 2-alpha; experiment: Inhibition of human topoisomerase 2-mediated relation of supercoiled DNA at 400 uM after 60 mins
[9] = target: T1, DNA topoisomerase 2-alpha; experiment: Inhibition of human topoisomerase 2-mediated relation of supercoiled DNA at 100 uM after 60 mins
Triticum aestivum [10] = experiment: Inhibition of wheat germ topoisomerase 1-mediated relaxation of supercoiled DNA at 1000 uM after 45 mins; procedure, shortened: as §2
Triticum aestivum [11] = experiment: Inhibition of wheat germ topoisomerase 1-mediated relaxation of supercoiled DNA at 75 uM after 45 mins; procedure, shortened: as §2
MCF7 [12] = experiment: Growth inhibition of human MCF7 cells after 48 hrs by XTT assay; type: functional, cell-based; settings: MCF7, 48 h
Procedure, shortened: (§3)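 XTT assay; HeLa, MCF7 and HepG2 seeded at 1.5 × 104, 2 × 104 and 3.5 × 10^4 cells/well in DMEM with 10% heat-inactivated FBS and penicillin/streptomycin, grown 24 h at 37 °C in 5% CO2. Compound added in DMEM-PS (100–500 μM) for 48 h, then XTT 4 h; OD at 450 nm, reference 650 nm. Etoposide 100 μM positive control; mean ± SEM.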

HepG2 [13] = experiment: Growth inhibition of human HepG2 cells after 48 hrs by XTT assay; type: functional, cell-based; settings: HepG2, 48 h; procedure, shortened: as §3
HeLa [14] = experiment: Growth inhibition of human HeLa cells after 48 hrs by XTT assay; type: functional, cell-based; procedure, shortened: as §3
HepG2 [15] = experiment: Growth inhibition of human HepG2 cells at 100 uM after 48 hrs by XTT assay; type: functional; settings: HepG2, 48 h, read-out: GI; procedure, shortened: as §3
MCF7 [16] = experiment: Growth inhibition of human MCF7 cells at 100 uM after 48 hrs by XTT assay; type: functional; settings: MCF7, 48 h, read-out: GI; procedure, shortened: as §3
HeLa [17] = experiment: Growth inhibition of human HeLa cells at 100 uM after 48 hrs by XTT assay; type: functional; settings: read-out: GI; procedure, shortened: as §3
[18] = target: T2, DNA topoisomerase 1 (Homo sapiens); experiment: Inhibition of human topoisomerase 1-mediated relation of supercoiled DNA at 100 uM after 45 mins; procedure, shortened: as §1

T1 sequence (P11388 whole entry): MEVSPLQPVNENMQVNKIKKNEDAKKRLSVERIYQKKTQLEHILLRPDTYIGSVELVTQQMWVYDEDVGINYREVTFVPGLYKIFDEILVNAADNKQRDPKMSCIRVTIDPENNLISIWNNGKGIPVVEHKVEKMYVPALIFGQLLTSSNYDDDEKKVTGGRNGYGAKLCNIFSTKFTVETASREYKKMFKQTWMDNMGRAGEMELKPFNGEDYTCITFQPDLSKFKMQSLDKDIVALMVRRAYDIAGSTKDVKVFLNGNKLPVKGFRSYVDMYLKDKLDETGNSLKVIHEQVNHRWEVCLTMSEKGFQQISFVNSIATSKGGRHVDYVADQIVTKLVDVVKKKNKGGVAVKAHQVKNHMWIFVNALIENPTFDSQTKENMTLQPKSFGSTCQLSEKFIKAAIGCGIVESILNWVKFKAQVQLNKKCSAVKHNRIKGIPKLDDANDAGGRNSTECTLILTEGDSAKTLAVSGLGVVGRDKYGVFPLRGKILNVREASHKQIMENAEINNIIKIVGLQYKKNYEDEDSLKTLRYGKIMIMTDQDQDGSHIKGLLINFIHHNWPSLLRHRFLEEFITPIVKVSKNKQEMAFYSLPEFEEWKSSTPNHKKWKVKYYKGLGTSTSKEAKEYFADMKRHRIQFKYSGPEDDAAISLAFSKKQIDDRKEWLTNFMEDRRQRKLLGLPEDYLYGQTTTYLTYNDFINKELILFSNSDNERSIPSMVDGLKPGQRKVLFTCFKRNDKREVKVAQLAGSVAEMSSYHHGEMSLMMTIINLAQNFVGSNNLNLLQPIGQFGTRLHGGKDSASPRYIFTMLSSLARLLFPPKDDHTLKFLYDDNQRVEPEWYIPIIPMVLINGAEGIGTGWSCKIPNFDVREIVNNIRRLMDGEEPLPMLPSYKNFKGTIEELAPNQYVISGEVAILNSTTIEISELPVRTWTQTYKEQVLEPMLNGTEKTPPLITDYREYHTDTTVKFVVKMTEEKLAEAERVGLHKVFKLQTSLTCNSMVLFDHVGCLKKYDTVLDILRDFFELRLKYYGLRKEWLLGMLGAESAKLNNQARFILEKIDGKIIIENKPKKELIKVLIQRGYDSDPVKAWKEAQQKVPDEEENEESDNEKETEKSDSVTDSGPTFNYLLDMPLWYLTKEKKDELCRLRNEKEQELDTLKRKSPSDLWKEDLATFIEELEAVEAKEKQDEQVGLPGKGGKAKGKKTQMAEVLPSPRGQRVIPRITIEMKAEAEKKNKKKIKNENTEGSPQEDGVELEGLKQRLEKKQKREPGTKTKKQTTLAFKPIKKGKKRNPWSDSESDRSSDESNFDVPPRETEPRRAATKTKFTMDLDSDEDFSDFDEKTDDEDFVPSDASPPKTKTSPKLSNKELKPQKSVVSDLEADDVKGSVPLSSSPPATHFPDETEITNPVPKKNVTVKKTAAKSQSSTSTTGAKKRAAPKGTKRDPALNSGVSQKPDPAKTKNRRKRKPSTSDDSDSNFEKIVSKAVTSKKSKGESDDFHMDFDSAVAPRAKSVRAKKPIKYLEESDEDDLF

| SMILES | inhibition [1] | inhibition [2] | IC50 [3] | inhibition (Triticum aestivum [4]) | IC50 [5] | IC50 (DNA topoisomerase 1) | inhibition [6] | also measured |
| --- | --- | --- | --- | --- | --- | --- | --- | --- |
| C[C@@H]1O[C@@H](Oc2cc(O)c3c(=O)c(O[C@@H]4OC[C@H](O)[C@H](O)[C@H]4O)c(-c4ccc(O)cc4)oc3c2)[C@H](O)[C@H](O)[C@H]1O | Active | Active | 240 µM | Active | 330 µM | 250 µM | Dose-dependent effect | – |
| C[C@@H]1O[C@@H](Oc2cc(O)c3c(=O)c(O[C@@H]4O[C@H](CO)[C@H](O)[C@H](O)[C@H]4O)c(-c4ccc(O)cc4)oc3c2)[C@H](O)[C@H](O)[C@H]1O | Active | Active | 200 µM | Active | – | 180 µM | – | – |
| C[C@@H]1O[C@@H](Oc2cc(O)c3c(=O)c(O[C@@H]4O[C@H](CO)[C@@H](O)[C@H](O)[C@H]4O[C@@H]4O[C@@H](C)[C@H](O)[C@@H](O)[C@H]4O)c(-c4ccc(O)cc4)oc3c2)[C@H](O)[C@H](O)[C@H]1O | Active | Active | – | – | – | 220 µM | – | – |
| C[C@@H]1O[C@@H](Oc2cc(O)c3c(=O)c(O[C@@H]4O[C@H](CO)[C@H](O)[C@H](O)[C@H]4O[C@@H]4O[C@@H](C)[C@H](O)[C@@H](O)[C@H]4O)c(-c4ccc(O)cc4)oc3c2)[C@H](O)[C@H](O)[C@H]1O | Active | Active | 150 µM | Active | – | 260 µM | – | – |
| C[C@@H]1O[C@@H](Oc2cc(O)c3c(=O)c(O[C@H]4OC[C@@](O)(CO)[C@@H]4O)c(-c4ccc(O)cc4)oc3c2)[C@H](O)[C@H](O)[C@H]1O | Active | – | – | – | 550 µM | – | Dose-dependent effect | inhibition [7]: 80%; inhibition [8]: 44% |
| CC(=O)OC[C@]1(O)CO[C@H](Oc2c(-c3ccc(O)cc3)oc3cc(O[C@@H]4O[C@@H](C)[C@H](O)[C@@H](O)[C@H]4O)cc(O)c3c2=O)[C@H]1O | 88% | Active | 120 µM | Active | 240 µM | 150 µM | Dose-dependent effect | inhibition [9]: 22%; inhibition (Triticum aestivum [10]): 99%; inhibition (Triticum aestivum [11]): 44%; IC50 (MCF7 [12]): 350 µM; IC50 (HepG2 [13]): 410 µM; IC50 (HeLa [14]): 350 µM |
| COc1cc([C@@H]2c3cc4c(cc3[C@@H](O[C@@H]3O[C@@H]5CO[C@@H](C)O[C@H]5[C@H](O)[C@H]3O)[C@H]3COC(=O)[C@H]23)OCO4)cc(OC)c1O [ETOPOSIDE] | – | – | – | – | – | – | – | inhibition of growth at 100 µM (HepG2 [15]): 100%; inhibition of growth at 100 µM (MCF7 [16]): 100%; inhibition of growth at 100 µM (HeLa [17]): 100% |
| C[C@@H]1O[C@@H](Oc2cc(O)c3c(=O)c(O[C@@H]4O[C@H](CO)[C@@H](O)[C@H](O)[C@H]4O)c(-c4ccc(O)cc4)oc3c2)[C@H](O)[C@H](O)[C@H]1O | Active | 94% | 350 µM | Active | 600 µM | 110 µM | Dose-dependent effect | inhibition [18]: 45% |
